Compounds with a hit are over-represented: about 4.9% of the library has one in this group of screens.
HSF-1 act – HSF-1 activators, primary screen, NIH3T3-HGL cells, MG132 stress, luminescence, single point; activation, % at 9 µM; NIH3T3-HGL HSF-1 luciferase reporter, 8 h; 100% = twice DMSO control signal; AID 504408, 2011; 300,000 tested, 1.7% active;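 active = mean replicate activation of at least 50% with a set share of replicates each reaching 50%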;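 also: 0% = median of the neutral control wells and 100% = twice that signal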
Lipid droplet – inhibitors of hepatocyte lipid droplet formation, primary screen, imaging, high-throughput imaging, BODIPY stain; 240,000 tested, 0.4% active; inhibition, % at 6.5 µM; AID 1656, 2009; AML12 mouse hepatocytes, oleate lipid droplets;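 active = lipid droplet intensity inhibited by at least 50%, with more than 500 cells counted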
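Assay system: AML12 hepatocytes (mouse) / Also added: 100 µM oleic acid challenge / Times: overnight treatment with compound plus oleate / Detection: high-content imaging of BODIPY-stained droplets and DAPI nuclei / Evaluation: % inhibition of lipid droplet signal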
CHT allo act – CHT positive allosteric modulators, primary screen, cell-based, membrane potential dye, choline EC20 | High affinity choline transporter 1 (Homo sapiens), Q9GZV3 | CHT-expressing cells; active compounds read high; LV-AA mutant CHT in HEK293 cells | B-score at 10 µM | 310,000 tested, 0.49% active;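 active = initial fluorescence not abnormally high and integrated response B-score, plate-corrected, over 3 SD above library mean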
Target sequence (Q9GZV3 whole entry, looked up): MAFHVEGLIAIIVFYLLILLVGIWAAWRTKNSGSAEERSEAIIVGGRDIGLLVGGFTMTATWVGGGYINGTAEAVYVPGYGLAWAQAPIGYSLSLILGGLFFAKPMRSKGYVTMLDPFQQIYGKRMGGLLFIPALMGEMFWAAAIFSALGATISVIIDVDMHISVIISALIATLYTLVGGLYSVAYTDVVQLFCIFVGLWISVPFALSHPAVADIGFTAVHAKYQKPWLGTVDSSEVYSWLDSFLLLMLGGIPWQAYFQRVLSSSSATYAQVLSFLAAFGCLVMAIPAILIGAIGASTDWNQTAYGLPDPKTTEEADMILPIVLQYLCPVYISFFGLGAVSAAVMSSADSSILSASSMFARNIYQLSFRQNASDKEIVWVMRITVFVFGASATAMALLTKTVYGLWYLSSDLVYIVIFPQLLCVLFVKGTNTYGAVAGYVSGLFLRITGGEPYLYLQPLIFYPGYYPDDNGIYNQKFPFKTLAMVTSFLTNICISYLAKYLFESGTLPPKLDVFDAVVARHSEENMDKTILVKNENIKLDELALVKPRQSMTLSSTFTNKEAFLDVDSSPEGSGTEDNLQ
CHT inh – inhibitors of human choline transporter CHT | High affinity choline transporter 1 (Homo sapiens), Q9GZV3 | CHT-expressing cells, membrane potential dye, choline response; active compounds read low | B-score at 10 µM | 310,000 tested, 0.86% active;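 active = B-score over 3 SD under the library average, and starting fluorescence ratio not unusually high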;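 also: choline stimulus applied at its EC90 after an EC20 pre-addition; B-score computed on integrated fluorescence ratio after choline addition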
HSF1 inh – HSF1 inhibitors in luciferase reporter cells, primary screen, cell-based, NIH3T3, luminescence; NIH3T3-HGL HSE-luciferase, MG132-induced, luminescence 8 h; active compounds read low; activity change, negative = inhibition, % at 7.5 µM (by protocol); 300,000 tested, 0.77% active; AID 2098, 2009;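 active = more than half of replicate wells show activity change below -50%, luminescence cut by over half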;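 also: luciferase reports HSF-1 transcriptional activity via heat shock element; 0% = median of DMSO wells and -100% = zero luminescence signal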
PHOSPHO1 block – PubChem AID 1565 | recombinant PHOSPHO1, absorbance phosphatase assay | inhibition, % at 13.3 µM | 290,000 tested, 1.1% active | Phosphoethanolamine/phosphocholine phosphatase (Homo sapiens), Q8TCT1; in the data active = inhibition above about 60%
* = called active by the depositor.

COc1cccc2sc(Nc3nc(-c4ccncc4)cs3)nc12 was read as HSF-1 act -4.3, Lipid droplet inconclusive, CHT allo act inactive, CHT inh inactive, HSF1 inh -7.2 and PHOSPHO1 block 20.4.
CCCc1ccc2oc(C(=O)N(C)Cc3nccs3)c(C)c2c1 was read as HSF-1 act 66.5*, Lipid droplet -21.1, CHT allo act inactive, CHT inh inactive, HSF1 inh 28.3 and PHOSPHO1 block 27.0.
For COc1ccc(-c2cn3cc(C)ccc3n2)cc1OC the results were HSF-1 act 95.6*, Lipid droplet 0.0, CHT allo act inactive, CHT inh inactive, HSF1 inh 71.1 and PHOSPHO1 block -3.3.
O=C(NCCCN1CCOCC1)c1cc(-c2ccc(Cl)c(Cl)c2)on1 was read as HSF-1 act -1.0, Lipid droplet 18.0, CHT allo act inactive, CHT inh inactive, HSF1 inh -0.1 and PHOSPHO1 block 8.1.
For CC1CC(C)CN(C(=O)/C=C/c2ccc([N+](=O)[O-])s2)C1 (stereo not given) the results were HSF-1 act 74.9*, Lipid droplet 1.0, HSF1 inh 61.4 and PHOSPHO1 block 22.6.
O=C(/C=C/c1ccc2c(c1)OCO2)c1ccc(F)cc1 was read as HSF-1 act 25.8, Lipid droplet -1.7, CHT allo act inactive, CHT inh inactive, HSF1 inh 8.8 and PHOSPHO1 block 3.5.
For COc1ccccc1C(=O)Nc1nnc(SCC(=O)NCC2CCCO2)s1 (stereo not given) the results were HSF-1 act 27.9, Lipid droplet -7.3, CHT allo act inactive, CHT inh inactive, HSF1 inh 17.7 and PHOSPHO1 block 13.0.
Screening COc1ccc(S(=O)(=O)N2c3ccccc3OCC2C(C)(C)C)cc1 (stereo not given) returned HSF-1 act 5.2, Lipid droplet 8.0, CHT allo act inactive, CHT inh inactive, HSF1 inh -4.5 and PHOSPHO1 block 3.2.
CCOc1ccc(NC(=O)CN2C(=O)COc3ccc(S(=O)(=O)N4CCCCC4)cc32)cc1 was read as HSF-1 act 2.6, Lipid droplet -20.9, CHT allo act inactive, CHT inh inactive, HSF1 inh -1.1 and PHOSPHO1 block 29.8.
Nn1c(Cc2cccc3ccccc23)nnc1SCn1nnc2ccccc2c1=O was read as HSF-1 act 10.5, Lipid droplet -21.9, CHT allo act inactive, CHT inh inactive, HSF1 inh 4.2 and PHOSPHO1 block 87.4*.
`CCOC(=O)C(NC(=O)c1ccccc1)(OCc1ccc(F)cc1)C(F)(F)F` (stereo not given) gave HSF-1 act -10.3, Lipid droplet 42.6, CHT allo act inactive, CHT inh inactive, HSF1 inh -7.3 and PHOSPHO1 block 2.5.
CC(O)CNCCCOc1ccc(Cl)cc1C(C)(C)C (stereo not given) was read as HSF-1 act -72.8, Lipid droplet -16.1, CHT allo act inactive, CHT inh inactive, HSF1 inh -65.7* and PHOSPHO1 block 36.8.
Screening CCN(CC)C(=O)Cn1cc(C(=O)C(=O)NCCc2ccccc2)c2ccccc21 returned HSF-1 act 12.5, Lipid droplet 43.6, CHT allo act inactive, CHT inh inactive, HSF1 inh 1.1 and PHOSPHO1 block 38.0.
Screening O=C(C[n+]1cc(Br)cc(Br)c1)c1ccccc1 returned HSF-1 act 5.2, Lipid droplet 2.7, CHT allo act inactive, CHT inh inactive, HSF1 inh -2.1 and PHOSPHO1 block 9.3.
Screening Cc1cc(C)n(S(=O)(=O)c2cc(Cl)ccc2Cl)n1 returned HSF-1 act 15.0, CHT allo act inactive, CHT inh inactive, HSF1 inh 1.4 and PHOSPHO1 block 18.3.
Screening Cc1ccc(COc2ccc(C)nc2[N+](=O)[O-])cc1 returned HSF-1 act 74.5*, Lipid droplet -29.7, CHT allo act inactive, CHT inh inactive, HSF1 inh 29.5 and PHOSPHO1 block 38.6.
Screening COc1ccc(-n2c(-c3cnccn3)n[nH]c2=S)cc1 returned HSF-1 act -3.3, CHT allo act inactive, CHT inh inactive, HSF1 inh -0.6 and PHOSPHO1 block 94.5*.
Screening Cc1nn(-c2ccc(Cl)cc2)c2[nH]c(CCl)cc(=O)c12 returned HSF-1 act -1.5, Lipid droplet -9.3, CHT allo act inactive, CHT inh -9.41*, HSF1 inh -3.6 and PHOSPHO1 block 8.0.
`CCc1cc(CNC(=O)c2ccc(OC3CCN(C(C)=O)CC3)c(OC)c2)on1` gave HSF-1 act 1.7, Lipid droplet -17.3, CHT allo act inactive, CHT inh inactive, HSF1 inh -3.2 and PHOSPHO1 block 67.0*.
For Cc1cc(C(=O)Nc2sc3c(c2C#N)CCC(C)C3)cs1 (stereo not given) the results were HSF-1 act 74.4*, Lipid droplet -2.2, CHT allo act inactive, CHT inh inactive, HSF1 inh 23.1 and PHOSPHO1 block -17.5.
Cc1ccc(C)c(OCCNc2ccc([N+](=O)[O-])cn2)c1 was read as HSF-1 act -15.3, Lipid droplet -16.9, CHT allo act inactive, CHT inh inactive, HSF1 inh -1.0 and PHOSPHO1 block 32.6.
Screening COc1cc(-c2nnc(-c3cccnc3)o2)cc(OC)c1OC returned HSF-1 act 0.4, Lipid droplet 15.6, CHT allo act inactive, CHT inh inactive, HSF1 inh -0.7 and PHOSPHO1 block 20.0.
For COc1ccccc1NC(=O)/C(C#N)=C/C=C/c1ccco1 the results were HSF-1 act 1.2, Lipid droplet -3.1, CHT allo act inactive, CHT inh inactive, HSF1 inh 7.8 and PHOSPHO1 block 4.7.
`Cc1nccn1-c1ccc(C(F)(F)F)cc1NC=O` gave HSF-1 act -14.2, CHT allo act inactive, CHT inh inactive, HSF1 inh -6.3 and PHOSPHO1 block -33.3.
For COc1ccc(NC(=O)CSc2ccc(C)cc2)cc1 the results were HSF-1 act -4.9, Lipid droplet 1.7, CHT allo act inactive, CHT inh inactive, HSF1 inh 10.3 and PHOSPHO1 block -15.2.
Cc1ccc(C(=O)Nc2ncc(C)s2)s1 was read as HSF-1 act 69.8*, Lipid droplet 5.9, CHT allo act inactive, CHT inh inactive, HSF1 inh 29.7 and PHOSPHO1 block 24.0.
CCOCCCNC(=S)NCCNc1nc2c(C)cccc2cc1C#N was read as HSF-1 act -8.3, Lipid droplet -0.6, CHT allo act inactive, CHT inh inactive, HSF1 inh -4.0 and PHOSPHO1 block 61.0*.

High-throughput results deposited in PubChem by several laboratories.
